# Variants at the floor of the assay were thinned out.
# B1: tRNA (parent)
# chain: GUUCCGUUGGCGUAAUGGUAACGCGUCUCCCUCCUAAGGAGAAGACUGCGGGUUCGAGUCCCGUACGGAACG
# Variants of: B1
# Test: yeast fitness relative to wild type (ratio to wild type); higher = fitter; tRNA-Arg(CCU), competitive growth, 37 C, YPD
# In short: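 Amplicons of the tRNA-Arg(CCU) gene were sequenced, 100-nucleotide paired-end, from the start population and from each end population of a pooled yeast competition. The competition, in six parallel replicates, lasted 24 hours in YPD at 37°C. Fitness relative to wild type was calculated from changes in genotype frequencies. Genotypes had to have ≥ 100 starting reads, and estimates < 0.5 were set to 0.5.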
row,Variant,yeast fitness
1,GUUCCGUUGGCGUAAUGGUAACGUGUCUCCCUCCUAAGGACAAGACUGCGGGUUCGAGUCCCGUACGGAACG,0.847
2,GUUCCGUUGGCGUAAUGGUAACGUGUCUCCCUCCUAAGGAGAAAACUGCGGGUUCGAGUUCAGUACGGAACG,≤ 0.5
3,GUUCCGUUGGCGUAAUGGUAACGUGUCUCCCUCCUAAGGAGAACACUGCGGGUUCGAGUCCCGUACGGAACG,0.825
4,GUUCCGUUGGCGUAAUGGUAACGUGUCUCCCUCCUAAGGAGAAGACUACGAGUUCGAGUCCCGUACGGAACG,0.665
5,GUUCCGUUGGCGUAAUGGUAACGUGUCUCCCUCCUAAGGAGAAGACUGCGGAUUCAAGUCCCGUACGGAACG,0.703
6,GUUCCGUUGGCGUAAUGGUAACGUGUCUCCCUCCUAAGGAGAAGACUGCGGGUUCAAGUACCGUACGGAACG,0.594
7,GUUCCGUUGGCGUAAUGGUAACGUGUCUCCCUCCUAAGGAGAAGACUGCGGGUUCGAAUCCCGUACGGAACG,0.988
8,GUUCCGUUGGCGUAAUGGUAACGUGUCUCCCUCCUAAGGAGAAGACUGCGGGUUCGAAUGCCGUACGGAACG,0.897
9,GUUCCGUUGGCGUAAUGGUAACGUGUCUCCCUCCUAAGGAGAAGACUGCGGGUUCGAGUCCCAUACGGAACG,0.869
10,GUUCCGUUGGCGUAAUGGUAACGUGUCUCCCUCCUAAGGAGAAGACUGCGGGUUCGAGUCCCCUACGGAACG,0.771
11,GUUCCGUUGGCGUAAUGGUAACGUGUCUCCCUCCUAAGGAGAAGACUGCGGGUUCGAGUCCCGUACAGAACG,0.913
12,GUUCCGUUGGCGUAAUGGUAACGUGCAUCCCUCCUAAGGAGAAGACUGCGGGUUCGAGUCCCGUACGGUACG,≤ 0.5
13,GUUCCGUUGGCGUAAUGGUAACGUGCCUCCCUCCUAAGGAGAAGACUGCGGGUUCGAAUCCCGUACGGAACG,1.01
14,GUUCCGUUGGCGUAAUGGUAACGUGGCUCCCUCCUGAGGAGAGGACUGCGGGUUCGAGUCCCGUACGGAACG,≤ 0.5
15,GUUCCGUUGGCGUAAUGGUAACGUGGCUCUCUCCUAAGCAGAAGACUGCGGGUUCGAGUCCCGUACAGUACG,≤ 0.5
16,GUUCCGUUGGCGUAAUGGUAACGUGGCUCCCUCCUAAGGAGAAGACUGCGAGUUCGAGUCCCGUACGGAACG,≤ 0.5
17,GUUCCGUUGGCGUAAUGGUAACGUGUCCCCCUCCUAAGGCGAAGACUGCGGGUUCGAGUCCCGUACGCAACG,≤ 0.5
18,GUUCCGUUGGCGUAAUGGUAACGUGUCCCCCUCCUAAGGAGAAGACUACGGGUUCGAGUCGCGUACGGAACG,≤ 0.5
19,GUUCCGUUGGCGUAAUGGUAACGUGUCGCCCUCCUAAGGAGAAGACUACGGGUUCGAGUCCCGUACGGAACG,≤ 0.5

row,Variant,yeast fitness
1,GUUCCGUUGGCGUAAUGGUAACGUGUCUCCCACCUAAGGAGAAGACUGCGGGUUCGAGUUCCGUACGGAACG,≤ 0.5
2,GUUCCGUUGGCGUAAUGGUAACGUGUCUCCCACCUAAAGAGAAGACUGCGGGUUCGUGUCCCGUACGUAACG,≤ 0.5
3,GUUCCGUUGGCGUAAUGGUAACGUGUCUCCCACCUAAGGAGAAGACUGCGGGUACGAGUCCCGUACGGAACG,≤ 0.5
4,GUUCCGUUGGCGUAAUGGUAACGUGUCUCCCCCCUAAGGAGAAGAAUGCGGGUUCGAGUCCCGUACGGAUCG,0.65
5,GUUCCGUUGGCGUAAUGGUAACGUGUCUCCCGCCUAAGGUGAAGACUGCGGGUUCGAGUCCCGGGCGGAACG,≤ 0.5
6,GUUCCGUUGGCGUAAUGGUAACGUGUCUCCCUCCUAAGGAGAAGACACCGGGUGCGAGUCCCGUCCGGAACG,≤ 0.5
7,GUUCCGUUGGCGUAAUGGUAACGUGUCUCCCUCCUAAGGAGAAGACUGCGGGAUCGAGUCCCGUACGGAACG,0.626
8,GUUCCGUUGGCGUAAUGGUAACGUGUCUCCCUCCUAAGGAGAAGACUGCGGGAUAGAGUCCCGUACGGAACG,0.65
9,GUUCCGUUGGCGUAAUGGUAACGUGUCUCCCUCCUAAGGAGAAGACUGCGGGUGCGAGUCCCGUACGGAACG,0.577
10,GUUCCGUUGGCGUAAUGGUAACGUGUCUCCCUCCUAAGGAGAAGACUGCGGGUUCGAGACCCGUUCGGAACG,≤ 0.5
11,GUUCCGUUGGCGUAAUGGUAACGCAUCUCCCUCCUCAGGAGAAGACUGCGGGUUCGAGUCCCGUACGGAACG,0.52
12,GUUCCGUUGGCGUAAUGGUAACGCAUCUCCCUCCUUAGGAGAAGAGUGCGGGUUCGAGUCCAGUACGGCACG,≤ 0.5
13,GUUCCGUUGGCGUAAUGGUAACGCAUCUCCCUCCUACGGAGAAGACUGCGGGUUCGAGUCCCGUACGGUACG,0.684
14,GUUCCGUUGGCGUAAUGGUAACGCAUCUCCCUCCUAAGGGGAAGACUGCGGGUUCGAGUCCCGUACGGAACG,0.972
15,GUUCCGUUGGCGUAAUGGUAACGCAUCUCCCUCCUAAGGUGAAGACUGCGGGUUCGACUCCCGUACGGAACG,0.973
16,GUUCCGUUGGCGUAAUGGUAACGCAUCUCCCUCCUAAGGAGGACACUGGGGGUUCGAGUCCCGUACGGAUCG,≤ 0.5
17,GUUCCGUUGGCGUAAUGGUAACGCAUCUCCCUCCUAAGGAGUAGACUGCGGGUUCGGGUCCCGUACGGAACG,≤ 0.5
18,GUUCCGUUGGCGUAAUGGUAACGCAUCUCCCUCCUAAGGAGACGACUGCGGGUUCGAGCCCCGUACGGAACG,0.71
19,GUUCCGUUGGCGUAAUGGUAACGCAUCUCCCUCCUAAGGAGAUGACUGCGGGUUCGAGUCACGUACGGAACG,0.765

# Source: the RNAGym collection of RNA variant scans (doi:10.1126/science.aae0568)
